Assay results as given in ChEMBL document CHEMBL1127511, “Synthesis and antitumor activity of a series of [2-substituted-4,5-bis(aminomethyl)-1,3-dioxolane]platinum(II) complexes” (J Med Chem, 1994).
Where “and” joins values, the source holds several entries; their conditions need not be identical. Equal values may be shown once.

How the values were obtained:
MKN-45 = test: Cytotoxicity activity against human stomach adenocarcinoma cell lines MKN-45by using MTT assay; type: functional, cell-based
Method in brief: (§1)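 Human stomach cancer lines in RPMI-1640 with 10% heat-inactivated FCS and penicillin/streptomycin, 37 °C, 5% CO2, seeded to stay in exponential growth. Compound added as 0.1–100.0 μg/mL solutions (stock, diluted 1:10 in well), triplicate, 4 days. MTT for 4 h, formazan dissolved in DMSO or acidified 2-propanol, read at 540 nm. IC50 from OD relative to control by probit analysis, ≥3 experiments.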

[1] = test system: KATO III stomach cancer cell line; test: Cytotoxicity activity against human stomach adenocarcinoma cell lines KATO-III by using MTT assay; type: functional, cell-based; method in brief: as §1
SNU-5 = test: In vitro cytotoxicity activity against human stomach cancer cell lines SNU-5; type: functional, cell-based; method in brief: as §1
PC-14 = test: Cytotoxicity activity against human non-small cell lung adenocarcinoma cell lines PC-14 by using MTT assay; type: functional, cell-based
NCI-N87 = test: In vitro cytotoxicity activity against human stomach cancer cell lines NCI-N87; type: functional, cell-based; method in brief: as §1
SNU1 = test: In vitro cytotoxicity activity against human stomach cancer cell lines SNU-1; type: functional, cell-based; method in brief: as §1
PC-9 = test: Cytotoxicity activity against human non-small cell lung adenocarcinoma cell lines PC-9 by using MTT assay; type: functional, cell-based
SNU-16 = test: In vitro cytotoxicity activity against human stomach cancer cell lines SNU-16; type: functional, cell-based; method in brief: as §1
Mus musculus [2] = organism: Mus musculus; test: Number of toxic deaths/number of animals tested; type: functional, organism-based
Method in brief: (§2)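 L1210-bearing BDF1 mice (1 × 10^6 cells ip, day 0), seven per dose group, treated ip on days 1, 5 and 9. Toxic deaths counted per group. Cures are animals without gross evidence of tumor on day 50, when experiments ended.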

L1210 [3] = test: Antitumor activity against Cisplatin-Resistant L1210 Leukemia cells in mice at their respective dose at 100 mg/kg, ip, days; type: functional, organism-based; design: dose 100 mg/kg; conditions: Mus musculus
Method in brief: (§3)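 BDF1 male mice inoculated ip on day 0 with 1 × 10^6 viable (trypan blue-excluding) L1210 cells, or cisplatin-resistant L1210 cells, maintained by serial ip passage in DBA/2 mice. The resistant line came from continuous exposure to rising cisplatin and was passaged in DBA/2 mice given cisplatin 5 mg/kg ip on days 1 and 5. Drug ip on days 1, 5, 9; seven mice per dose; end day 50; %T/C from mean survival time.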

L1210 [4] = test: Antitumor activity against Cisplatin-Resistant L1210 Leukemia cells in mice at their respective dose at 25 mg/kg, ip, days; type: functional, organism-based; design: dose 25 mg/kg; conditions: Mus musculus; method in brief: as §3
Mus musculus [5] = test: The serum levels of blood urea nitrogen in mice after a single intraperitoneal at dose 150 mg/kg on day1; type: functional, organism-based; design: dose 150 mg/kg
Method in brief: (§4)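 Male ICR mice, single ip dose on day 0 in 0.5% carboxymethylcellulose sodium in water, six per group. Blood drawn from the posterior vena cava under anesthesia on days 1, 4, 8. Serum obtained by centrifugation (1500g, 10 min) and run on a biochemistry analyzer. Values are mean ± SE.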

Mus musculus [6] = test: The serum levels of creatinine in mice after a single intraperitoneal at dose 150 mg/kg on day 8; type: functional, organism-based; design: dose 150 mg/kg; method in brief: as §4
[7] = Number of deaths/number of animals tested; out of 7 mouse; type: functional; method in brief: as §2
L1210 [8] = test: Antitumor activity against L1210 (murine leukemia) cells in mice at 100 mg/kg i.p.; type: functional, organism-based; design: dose 100 mg/kg; conditions: Mus musculus; method in brief: as §3
Mus musculus [9] = test: The serum levels of blood urea nitrogen in mice after a single intraperitoneal at dose 150 mg/kg on day 4; type: functional, organism-based; design: dose 150 mg/kg; method in brief: as §4
Mus musculus [10] = test: The serum levels of blood urea nitrogen in mice after a single intraperitoneal at dose 150 mg/kg on day 8; type: functional, organism-based; design: dose 150 mg/kg; method in brief: as §4
L1210 [11] = test: Antitumor activity against L1210 Leukemia cells in mice at 50 mg/kg; type: functional, organism-based; design: dose 50 mg/kg; conditions: Mus musculus; method in brief: as §3
L1210 [12] = test: Antitumor activity against L1210 Leukemia cells in mice at 6.25 mg/kg; type: functional, organism-based; design: dose 6.25 mg/kg; conditions: Mus musculus; method in brief: as §3
Mus musculus [13] = organism: Mus musculus; test: Number of cures/number of animals tested; out of 7 mouse; type: functional, organism-based; method in brief: as §2
Mus musculus [14] = test: The serum levels of creatinine in mice after a single intraperitoneal at dose 150 mg/kg on day 4; type: functional, organism-based; design: dose 150 mg/kg; method in brief: as §4
L1210 [15] = test: Antitumor activity against L1210 Leukemia cells in mice at 25 mg/kg; type: functional, organism-based; design: dose 25 mg/kg; conditions: Mus musculus; method in brief: as §3
L1210 [16] = test: Antitumor activity against L1210 Leukemia cells in mice at 12.5 mg/kg; type: functional, organism-based; design: dose 12.5 mg/kg; conditions: Mus musculus; method in brief: as §3
L1210 [17] = test: Antitumor activity against Cisplatin-Resistant L1210 Leukemia cells in mice at their respective dose at 50 mg/kg, ip, days; type: functional, organism-based; design: dose 50 mg/kg; conditions: Mus musculus; method in brief: as §3
Mus musculus [18] = test: The serum levels of creatinine in mice after a single intraperitoneal at dose 150 mg/kg on day1; type: functional, organism-based; design: dose 150 mg/kg; method in brief: as §4
Mus musculus [19] = test: Antitumor activity against L1210 Leukemia cells in mice at their respective dose at 1.5 mg/kg, ip, days; type: functional, organism-based; design: dose 1.5 mg/kg; conditions: Leukemia cell; method in brief: as §3
Mus musculus [20] = test: The serum levels of blood urea nitrogen in mice after a single intraperitoneal at dose 6.0 mg/kg on day 8; type: functional, organism-based; design: dose 6 mg/kg; method in brief: as §4
Mus musculus [21] = test: Antitumor activity against L1210 Leukemia cells in mice at their respective dose at 3.1 mg/kg, ip, days; type: functional, organism-based; design: dose 3.1 mg/kg; conditions: Leukemia cell; method in brief: as §3
Mus musculus [22] = test: The serum levels of creatinine in mice after a single intraperitoneal at dose 6.0 mg/kg on day 4; type: functional, organism-based; design: dose 6 mg/kg; method in brief: as §4
Mus musculus [23] = test: The serum levels of creatinine in mice after a single intraperitoneal at dose 6.0 mg/kg on day1; type: functional, organism-based; design: dose 6 mg/kg; method in brief: as §4
Mus musculus [24] = test: The serum levels of blood urea nitrogen in mice after a single intraperitoneal at dose 6.0 mg/kg on day 4; type: functional, organism-based; design: dose 6 mg/kg; method in brief: as §4
Mus musculus [25] = test: The serum levels of creatinine in mice after a single intraperitoneal at dose 6.0 mg/kg on day 8; type: functional, organism-based; design: dose 6 mg/kg; method in brief: as §4
L1210 [26] = test: Antitumor activity against Cisplatin-Resistant L1210 Leukemia cells in mice at their respective dose at 3.1 mg/kg, ip, days; type: functional, organism-based; design: dose 3.1 mg/kg; conditions: Mus musculus; method in brief: as §3
L1210 [27] = test: Antitumor activity against Cisplatin-Resistant L1210 Leukemia cells in mice at their respective dose at 1.5 mg/kg, ip, days; type: functional, organism-based; design: dose 1.5 mg/kg; conditions: Mus musculus; method in brief: as §3
Mus musculus [28] = test: The serum levels of blood urea nitrogen in mice after a single intraperitoneal at dose 6.0 mg/kg on day1; type: functional, organism-based; design: dose 6 mg/kg; method in brief: as §4

CARBOPLATIN [listing 1 of 2 here]
IC50 (MKN-45): 6.4 µg/mL | IC50 [1]: 10.5 µg/mL | IC50 (SNU-5): 10.75 µg/mL | IC50 (PC-14): 5.8 µg/mL | IC50 (NCI-N87): 153.38 µg/mL | IC50 (SNU1): 37.78 µg/mL | IC50 (PC-9): 19 µg/mL | IC50 (SNU-16): 34.02 µg/mL

CISPLATIN [listing 1 of 2 here]
IC50 (MKN-45): 0.51 µg/mL | IC50 [1]: 0.83 µg/mL | IC50 (SNU-5): 1.29 µg/mL | IC50 (PC-14): 0.77 µg/mL | IC50 (NCI-N87): 13.73 µg/mL | IC50 (SNU1): 2.9 µg/mL | IC50 (PC-9): 1.03 µg/mL | IC50 (SNU-16): 2.83 µg/mL

CARBOPLATIN [listing 2 of 2 here]
Ratio (Mus musculus [2]): 1 | T/C (L1210 [3]): 81% | T/C (L1210 [4]): 98% | BUN (Mus musculus [5]): 24.4 mg 100ml-1 | Creatinine (Mus musculus [6]): 0.31 mg 100ml-1 | Ratio [7]: 2 | T/C (L1210 [8]): 197% | BUN (Mus musculus [9]): 21.1 mg 100ml-1 | BUN (Mus musculus [10]): 28.6 mg 100ml-1 | T/C (L1210 [11]): 196% | T/C (L1210 [12]): 107% | Ratio (Mus musculus [13]): 1 and 2 | Creatinine (Mus musculus [14]): 0.19 mg 100ml-1 | T/C (L1210 [15]): 148% | T/C (L1210 [16]): 125% | T/C (L1210 [17]): 132% | Creatinine (Mus musculus [18]): 0.25 mg 100ml-1

CISPLATIN [listing 2 of 2 here]
T/C (Mus musculus [19]): 142% | Ratio (Mus musculus [2]): 5 and 2 | BUN (Mus musculus [20]): 32.5 mg 100ml-1 | T/C (Mus musculus [21]): 167% | Creatinine (Mus musculus [22]): 0.28 mg 100ml-1 | Creatinine (Mus musculus [23]): 0.26 mg 100ml-1 | BUN (Mus musculus [24]): 43.1 mg 100ml-1 | T/C (L1210 [12]): 82% | Creatinine (Mus musculus [25]): 0.4 mg 100ml-1 | T/C (L1210 [26]): 109% | T/C (L1210 [27]): 86% | BUN (Mus musculus [28]): 24.8 mg 100ml-1
